Measurements taken from ChEMBL document CHEMBL3621107, “Ring fusion strategy for synthesis and lead optimization of sulfur-substituted anthra[1,2-c][1,2,5]thiadiazole-6,11-dione derivatives as promising scaffold of antitumor agents” (Eur J Med Chem, 2015).

Assays:
Assay type in all cases: functional
[1] = test system: A498; assay: Cytotoxicity against human A498 cells after 48 hrs by SRB assay; conditions: A498, 48 h
Outline: (§1)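 NCI-60 human tumour cell panel screen, second stage, run by the NCI Developmental Therapeutics Program. Compounds were tested at five concentrations (0.01, 0.1, 1, 10 and 100 μM). Percentage growth was plotted against log10 concentration for each cell line. GI50, TGI and LC50 were taken from these dose-response curves.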

[2] = test system: SR; assay: Cytotoxicity against human SR cells after 48 hrs by SRB assay
Outline: (§2)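 NCI-60 five-dose study run by NCI DTP at 0.01, 0.1, 1, 10 and 100 µM. Percentage growth at each level was plotted against log10 concentration for each line, and GI50, TGI and LC50 were read from the dose-response curves.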

[3] = test system: U-251; assay: Cytotoxicity against human U251 cells after 48 hrs by SRB assay; conditions: U-251, 48 h; outline: as §2
[4] = test system: NCI-H226; assay: Cytotoxicity against human NCI-H226 cells after 48 hrs by SRB assay; conditions: NCI-H226, 48 h
Outline: (§3)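 Second-stage NCI-60 panel run by the NCI Developmental Therapeutics Program, covering nine tumour subpanels. Five concentrations were tested: 0.01, 0.1, 1, 10 and 100 μM. Percentage growth at each level was plotted against log10 drug concentration. GI50, TGI and LC50 were read from these dose-response curves. Subpanel MID values were divided into the full-panel MID to give selectivity ratios.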

[5] = test system: 786-0; assay: Cytotoxicity against human 786-0 cells after 48 hrs by SRB assay; conditions: 786-0, 48 h; outline: as §1
[6] = test system: PC-3; assay: Cytotoxicity against human PC3 cells after 48 hrs by SRB assay; conditions: PC-3, 48 h; outline: as §3
[7] = test system: LOX IMVI; assay: Cytotoxicity against human LOXIMVI cells after 48 hrs by SRB assay; conditions: for CC50: read-out: LC50 (the source's name); outline: as §1
[8] = test system: MCF7; assay: Cytotoxicity against human MCF7 cells after 48 hrs by SRB assay; conditions: MCF7, 48 h; outline: as §1
[9] = Cytotoxicity against human CNS cancer cells assessed as growth inhibition after 48 hrs by SRB assay; conditions: Cancer cell lines
Outline: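 NCI-60 five-dose data (0.01–100 μM) were grouped by tumour subpanel. A subpanel mean (MID) of GI50 was computed for the CNS cancer lines. A selectivity ratio was obtained as full-panel MID divided by subpanel MID: 3–6 counts as moderate, >6 as high.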

[10] = test system: DU-145; assay: Cytotoxicity against human DU145 cells after 48 hrs by SRB assay; conditions: DU-145, 48 h; outline: as §1
[11] = test system: HCC 2998; assay: Cytotoxicity against human HCC2998 cells after 48 hrs by SRB assay; conditions: HCC 2998, 48 h; outline: as §1
[12] = test system: HT-29; assay: Cytotoxicity against human HT-29 cells after 48 hrs by SRB assay; conditions: HT-29, 48 h; outline: as §1
[13] = test system: HOP-62; assay: Cytotoxicity against human HOP62 cells after 48 hrs by SRB assay; conditions: HOP-62, 48 h; outline: as §1
[14] = test system: SNB-75; assay: Cytotoxicity against human SNB75 cells after 48 hrs by SRB assay; conditions: SNB-75, 48 h; outline: as §2
[15] = test system: A549; assay: Cytotoxicity against human A549 cells after 48 hrs by SRB assay; conditions: A549, 48 h; outline: as §1
[16] = Cytotoxicity against human melanoma cells assessed as growth inhibition after 48 hrs by SRB assay; conditions: Melanoma cell
Outline: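 Values come from the NCI-60 five-dose panel (0.01–100 µM). The subpanel MID is the mean GI50 over the lines of that tumour subpanel. The selectivity ratio is the full-panel MID divided by the subpanel MID; 3–6 is rated moderate and >6 high.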

[17] = test system: SK-OV-3; assay: Cytotoxicity against human SKOV3 cells after 48 hrs by SRB assay; conditions: SK-OV-3, 48 h; outline: as §3
[18] = test system: K562; assay: Cytotoxicity against human K562 cells after 48 hrs by SRB assay; conditions: K562, 48 h; outline: as §1
[19] = test system: Malme-3M; assay: Cytotoxicity against human MALME-3M cells after 48 hrs by SRB assay; outline: as §1
[20] = test system: KM12; assay: Cytotoxicity against human KM12 cells after 48 hrs by SRB assay; conditions: KM12, 48 h; outline: as §1
[21] = test system: RXF 393; assay: Cytotoxicity against human RXF393 cells after 48 hrs by SRB assay; conditions: RXF 393, 48 h; outline: as §3
[22] = test system: UO-31; assay: Cytotoxicity against human UO31 cells after 48 hrs by SRB assay; conditions: UO-31, 48 h; outline: as §2
[23] = test system: NCI-H23; assay: Cytotoxicity against human NCI-H23 cells after 48 hrs by SRB assay; conditions: NCI-H23, 48 h; outline: as §3
[24] = test system: SN12C; assay: Cytotoxicity against human SN12C cells after 48 hrs by SRB assay; conditions: for CC50: read-out: LC50 (the source's name); outline: as §3
[25] = test system: NCI-H522; assay: Cytotoxicity against human NCI-H522 cells after 48 hrs by SRB assay; conditions: NCI-H522, 48 h; outline: as §3
[26] = test system: ACHN; assay: Cytotoxicity against human ACHN cells after 48 hrs by SRB assay; outline: as §1
[27] = test system: SF-295; assay: Cytotoxicity against human SF295 cells after 48 hrs by SRB assay; conditions: SF-295, 48 h; outline: as §3
[28] = test system: RPMI-8226; assay: Cytotoxicity against human RPMI8226 cells after 48 hrs by SRB assay; conditions: RPMI-8226, 48 h; outline: as §3
[29] = Cytotoxicity against human Hs578T cells after 48 hrs by SRB assay; conditions: Hs-578T; outline: as §1

SMILES: O=C1c2ccccc2C(=O)c2c1cc(Sc1ccc(F)cc1F)c1nsnc21
- GI50 [1]: 2.26 µM
- LC50 (concentration killing 50% of cells) [1]: > 100 µM
- TGI [1]: 58.5 µM
- GI50 [2]: 2.97 µM
- LC50 [2]: 52.7 µM
- TGI [2]: 9.06 µM
- GI50 [3]: 1.9 µM
- LC50 [3]: 9.94 µM
- TGI [3]: 4.35 µM
- GI50 [4]: 3.09 µM
- LC50 (concentration killing 50% of starting cells) [4]: 59.1 µM
- TGI [4]: 11.1 µM
- GI50 [5]: 1.85 µM
- LC50 (concentration killing 50% of cells) [5]: 6.75 µM
- TGI [5]: 3.53 µM
- GI50 [6]: 1.96 µM
- LC50 (concentration killing 50% of cells) [6]: 85.7 µM
- TGI [6]: 6.41 µM
- GI50 [7]: 1.21 µM
- TGI [7]: 2.64 µM
- CC50 [7]: 5.77 µM
- GI50 [8]: 1.31 µM
- LC50 (concentration killing 50% of cells) [8]: 7.39 µM
- TGI [8]: 3.11 µM
- GI50 [9]: 5.69 µM
- GI50 [10]: 6.3 µM
- LC50 [10]: 45 µM
- TGI [10]: 18.7 µM
- GI50 [11]: 11.3 µM
- LC50 [11]: 56.4 µM
- TGI [11]: 25.3 µM
- GI50 [12]: 8.72 µM
- LC50 [12]: > 100 µM
- TGI [12]: 36.3 µM
- GI50 [13]: 1.82 µM
- LC50 [13]: 6.01 µM
- TGI [13]: 3.3 µM
- GI50 [14]: 1.57 µM
- LC50 (concentration killing 50% of cells) [14]: 13.1 µM
- TGI [14]: 4.22 µM
- GI50 [15]: 14.9 µM
- LC50 (concentration killing 50% of cells) [15]: > 100 µM
- TGI [15]: 42.4 µM
- GI50 [16]: 2.12 µM
- GI50 [17]: 2.34 µM
- LC50 [17]: 13 µM
- TGI [17]: 5.08 µM
- GI50 [18]: 3.32 µM
- LC50 [18]: 68.4 µM
- TGI [18]: 11.8 µM
- GI50 [19]: 3.26 µM
- LC50 [19]: 41.7 µM
- TGI [19]: 8.65 µM
- GI50 [20]: 9.91 µM
- LC50 (concentration killing 50% of cells) [20]: > 100 µM
- TGI [20]: 77.3 µM
- GI50 [21]: 2.02 µM
- LC50 (concentration killing 50% of cells) [21]: 6.67 µM
- TGI [21]: 3.69 µM
- GI50 [22]: 3.03 µM
- LC50 [22]: 42.6 µM
- TGI [22]: 15 µM
- GI50 [23]: 1.88 µM
- LC50 [23]: 43.1 µM
- TGI [23]: 6.99 µM
- GI50 [24]: 1.64 µM
- TGI [24]: 4.96 µM
- CC50 [24]: 19.4 µM
- GI50 [25]: 3.76 µM
- LC50 (concentration giving 50% net cell kill) [25]: 37.1 µM
- TGI [25]: 12.4 µM
- GI50 [26]: 1.85 µM
- LC50 [26]: 7.14 µM
- TGI [26]: 3.63 µM
- GI50 [27]: 9 µM
- LC50 [27]: > 100 µM
- TGI [27]: 44.2 µM
- GI50 [28]: 2.2 µM
- LC50 [28]: 63.9 µM
- TGI [28]: 8.08 µM
- GI50 [29]: 2.81 µM
- LC50 [29]: > 100 µM
- TGI [29]: > 100 µM

SMILES: O=C1c2ccccc2C(=O)c2c1cc(Sc1cccc(Cl)c1)c1nsnc21
- GI50 [1]: 13 µM
- LC50 (concentration killing 50% of cells) [1]: 6.54 µM
- TGI [1]: 29.2 µM
- GI50 [2]: 2 µM
- LC50 [2]: > 100 µM
- TGI [2]: 8.09 µM
- GI50 [3]: 1.7 µM
- LC50 [3]: 9.39 µM
- TGI [3]: 4 µM
- GI50 [4]: 2.39 µM
- LC50 (concentration killing 50% of starting cells) [4]: 57.5 µM
- TGI [4]: 6.06 µM
- GI50 [5]: 2.91 µM
- LC50 (concentration killing 50% of cells) [5]: 31.1 µM
- TGI [5]: 8.97 µM
- GI50 [6]: 2.27 µM
- LC50 (concentration killing 50% of cells) [6]: 69.9 µM
- TGI [6]: 11.8 µM
- GI50 [7]: 0.54 µM
- TGI [7]: 2.08 µM
- CC50 [7]: 5.73 µM
- GI50 [8]: 1.3 µM
- LC50 (concentration killing 50% of cells) [8]: 8.78 µM
- TGI [8]: 3.37 µM
- GI50 [9]: 4.47 µM
- GI50 [10]: 2.27 µM
- LC50 [10]: 14.3 µM
- TGI [10]: 5.09 µM
- GI50 [11]: 16.2 µM
- LC50 [11]: 62.1 µM
- TGI [11]: 31.7 µM
- GI50 [12]: 20.1 µM
- LC50 [12]: 100 µM
- TGI [12]: 66.7 µM
- GI50 [13]: 1.85 µM
- LC50 [13]: 8.81 µM
- TGI [13]: 4.04 µM
- GI50 [14]: 1.99 µM
- LC50 (concentration killing 50% of cells) [14]: 23.7 µM
- TGI [14]: 6.23 µM
- GI50 [15]: 6.66 µM
- LC50 (concentration killing 50% of cells) [15]: 73.6 µM
- TGI [15]: 24.4 µM
- GI50 [16]: 1.56 µM
- GI50 [17]: 3.97 µM
- LC50 [17]: 34.8 µM
- TGI [17]: 12.1 µM
- GI50 [18]: 2.41 µM
- LC50 [18]: > 100 µM
- TGI [18]: 7.27 µM
- GI50 [19]: 1.98 µM
- LC50 [19]: 6.85 µM
- TGI [19]: 3.68 µM
- GI50 [20]: 12 µM
- LC50 (concentration killing 50% of cells) [20]: 65.7 µM
- TGI [20]: 28 µM
- GI50 [21]: 2.15 µM
- LC50 (concentration killing 50% of cells) [21]: 10.9 µM
- TGI [21]: 4.7 µM
- GI50 [22]: 1.78 µM
- LC50 [22]: 9.73 µM
- TGI [22]: 4.16 µM
- GI50 [23]: 1 µM
- LC50 [23]: 22.8 µM
- TGI [23]: 3.58 µM
- GI50 [24]: 1.05 µM
- TGI [24]: 2.58 µM
- CC50 [24]: 6.35 µM
- GI50 [25]: 1.84 µM
- LC50 (concentration giving 50% net cell kill) [25]: 9.91 µM
- TGI [25]: 4.26 µM
- GI50 [26]: 1.62 µM
- LC50 [26]: 6.63 µM
- TGI [26]: 3.27 µM
- GI50 [27]: 7.84 µM
- LC50 [27]: 57.9 µM
- TGI [27]: 22.9 µM
- GI50 [28]: 1.42 µM
- LC50 [28]: > 100 µM
- TGI [28]: 6.32 µM
- GI50 [29]: 1.97 µM
- LC50 [29]: > 100 µM
- TGI [29]: 6.55 µM
